Assay results of several laboratories.
Each line is one published result; the experiments were not run side by side.
Organism: Staphylococcus aureus
Read-out: microbial growth

Cc1cc(N)c2ccccc2[n+]1CCCCCCCCCC[n+]1c(C)cc(N)c2ccccc21 — inhibition zone (disc diffusion; 50 µg/disc): 9 mm
CC(C(=O)O)N1c2nc(-c3ccc(Cl)cc3)c(C#N)c(=O)n2NC1c1ccccc1O (stereo not shown) — inhibition zone (ATCC25923; 10 µg/mL; 24 h): 14 mm
COc1ccc2nc(-n3nc(C)c4c3-c3ccccc3C4=O)sc2c1 — inhibition zone (well diffusion; NCIM5021; 125 µg/mL): 11 mm
COc1cc(C=Cc2cc(-c3ccc(N(C)C)cc3)nc(O)n2)ccc1O — inhibition zone (disc diffusion; ATCC29213; 500 µg/mL): 6.33 mm
N#Cc1c(-c2ccc(Cl)cc2)nc2n(c1=O)NC(c1ccccc1O)N2C(Cc1c[nH]c2ccccc12)C(=O)O (stereo not shown) — inhibition zone (ATCC25923; 10 µg/mL; 24 h): 18 mm
COc1cc(C=CC(=O)CC(c2ccc(N(C)C)cc2)n2ccnc2)ccc1O (stereo not shown) — inhibition zone (disc diffusion; ATCC29213; 500 µg/mL): 10.7 mm
CC(C(=O)O)N1C2=NC(c3ccc(Cl)cc3)C3=C(OC(C)(C)OC3=O)N2NC1(C)c1ccccc1O (stereo not shown) — inhibition zone (ATCC25923; 10 µg/mL; 24 h): 10 mm
CC(C)Cc1nn(-c2nc3ccc(Br)cc3s2)c2c1C(=O)c1ccccc1-2 — inhibition zone (well diffusion; NCIM5021; 125 µg/mL): 11 mm
CC1(C)S[C@@H]2[C@H](NC(=O)[C@H](N)c3ccc(O)cc3)C(=O)N2[C@H]1C(=O)O — inhibition zone (disc diffusion; ATCC29213; 500 µg/mL): 10.8 mm
CC(=O)C1=C(C)N2NC(c3ccccc3O)N(C(Cc3c[nH]c4ccccc34)C(=O)O)C2=NC1c1ccc(Cl)cc1 (stereo not shown) — inhibition zone (ATCC25923; 10 µg/mL; 24 h): 19 mm
COc1cc(C=CC(=O)CC(c2ccc([N+](=O)[O-])cc2)n2ccnc2)ccc1O (stereo not shown) — inhibition zone (disc diffusion; ATCC29213; 500 µg/mL): 7 mm
Cc1ccc2nc(-n3nc(CC(C)C)c4c3-c3ccccc3C4=O)sc2c1 — inhibition zone (well diffusion; NCIM5021; 500 µg/mL): 11 mm
O=C(O)c1cn(C2CC2)c2cc(N3CCNCC3)c(F)cc2c1=O — inhibition zone (disc diffusion; 100 µg/mL; 24 h): 24 mm
CC(C)c1nn(-c2nc3ccccc3s2)c2c1C(=O)c1ccccc1-2 — inhibition zone (well diffusion; NCIM5021; 125 µg/mL): 10 mm
CCOC(=O)C1=C(C)N2NC(C)(c3ccccc3O)N(C(Cc3c[nH]c4ccccc34)C(=O)O)C2=NC1c1ccc(Cl)cc1 (stereo not shown) — inhibition zone (ATCC25923; 10 µg/mL; 24 h): 18 mm
Cc1ccc2nc(-n3nc(C)c4c3-c3ccccc3C4=O)sc2c1 — inhibition zone (well diffusion; NCIM5021; 250 µg/mL): 11 mm
CN[C@H](CC(C)C)C(=O)N[C@H]1C(=O)N[C@@H](CC(N)=O)C(=O)N[C@H]2C(=O)N[C@H]3C(=O)N[C@H](C(=O)N[C@H](C(=O)O)c4cc(O)cc(O)c4-c4cc3ccc4O)[C@H](O)c3ccc(c(Cl)c3)Oc3cc2cc(c3O[C@@H]2O[C@H](CO)[C@@H](O)[C@H](O)[C@H]2O[C@H]2C[C@](C)(N)[C@H](O)[C@H](C)O2)Oc2ccc(cc2Cl)[C@H]1O — inhibition zone (disc diffusion; ATCC29213; 15.6 µg/disc; 24 h): 16 mm
CCOC(=O)C1=C(C)N2NC(c3ccccc3O)N(C(Cc3c[nH]c4ccccc34)C(=O)O)C2=NC1c1ccc(Cl)cc1 (stereo not shown) — inhibition zone (ATCC25923; 10 µg/mL; 24 h): 19 mm
CC(C)Cc1nn(-c2nc3ccc(Cl)cc3s2)c2c1C(=O)c1ccccc1-2 — inhibition zone (well diffusion; NCIM5021; 1000 µg/mL): 11 mm
